Compounds with a hit are over-represented: about 3.5% of the library has one in this group of screens.
RGS4 block – inhibitors of human RGS4; P49798; 310,000 tested, 0.45% active; HEK293 M3R/RGS4 inducible, Fluo-4 calcium flux; active compounds read high; triggered by carbachol at its EC20; B-score at 10 µM;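 active means B-score, a plate-corrected calcium signal, over three deviations above library mean, with baseline fluorescence within five deviations of library mean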;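 further: RGS4 expression induced by doxycycline in cells with stable M3 receptor; B-score is computed from the integrated fluorescence ratio over baseline after carbachol; higher B-score means a larger calcium signal and so more RGS4 inhibition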
Target sequence (P49798 whole entry, looked up): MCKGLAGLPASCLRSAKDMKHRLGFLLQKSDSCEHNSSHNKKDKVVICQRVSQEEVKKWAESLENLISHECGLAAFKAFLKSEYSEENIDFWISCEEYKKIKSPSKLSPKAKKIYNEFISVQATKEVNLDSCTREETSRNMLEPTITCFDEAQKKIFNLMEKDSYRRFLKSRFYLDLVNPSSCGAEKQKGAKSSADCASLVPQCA
MrgX1 agonist – agonists of human MrgX1 receptor. B-score at 10 µM. Q96LB2. AID 588627. MrgX1-HEK293 cells, Fluo-4 calcium fluorescence, agonist mode; active compounds read high. 310,000 tested, 0.44% active;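 active means calcium response B-score plate-corrected fluorescence ratio at least 3 library SD, with starting fluorescence B-score inside 5 SD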
Target sequence (Q96LB2 whole entry, looked up): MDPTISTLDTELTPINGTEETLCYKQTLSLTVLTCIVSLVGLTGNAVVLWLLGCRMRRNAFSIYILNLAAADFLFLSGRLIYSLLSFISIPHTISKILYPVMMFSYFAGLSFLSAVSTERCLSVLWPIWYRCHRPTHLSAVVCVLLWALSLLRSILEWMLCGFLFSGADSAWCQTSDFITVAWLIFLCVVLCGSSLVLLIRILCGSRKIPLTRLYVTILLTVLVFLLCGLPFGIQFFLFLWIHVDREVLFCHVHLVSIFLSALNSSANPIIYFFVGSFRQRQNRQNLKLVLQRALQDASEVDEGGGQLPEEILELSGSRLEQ
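Material: HEK293 cells stably expressing human MrgX1 receptor | Quantity: 15,000 cells per well | Times: Cells plated overnight, dye loaded 0.5 h 37 °C, 0.5 h room temperature | Measured by: Kinetic Fluo-4 NW fluorescence of intracellular calcium | Control set: Positive and negative controls per plate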
MrgX1 antagonist – antagonists of human MrgX1 receptor. B-score at 10 µM. AID 588676. 310,000 tested, 1.3% active. MRGX1-HEK293 calcium flux, Fluo-4, BAM8-22 antagonism; active compounds read low;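 active means calcium-response B-score plate-corrected more than 3 library SD below zero, starting fluorescence within 5 deviations, no agonist response on first addition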;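 further: peak minus trough fluorescence over baseline after final BAM8-22 challenge near maximal dose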
RGS4 pot – potentiators or activators of RGS4. B-score at 10 µM. HEK293 M3R/inducible RGS4, carbachol calcium flux Fluo4; active compounds read low. 310,000 tested, 0.92% active;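 active means B-score of the integrated calcium signal more than 4 SD below the library mean, with starting fluorescence not abnormally high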;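 further: negative B-score means reduced calcium response which marks RGS4 activation or potentiation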
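Assay system: HEK293 FlpIn-TREx cells, stable M3R, doxycycline-inducible RGS4 / Probe or stimulus: carbachol, ECmax concentration / Times: overnight RGS4 induction, 30 min dye load 37 °C, 20 min compound RT / Signal: kinetic calcium fluorescence imaging with Fluo4-AM dye, 2 µM / Measure: Agonist-evoked peak-minus-minimum fluorescence over baseline, integrated ratio, B score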
MrgX1 allo act – human MrgX1 positive allosteric modulation, primary screen; Q96LB2; MrgX1-HEK293, Fluo-4 calcium flux, FDSS; active compounds read high; B-score at 10 µM; 310,000 tested, 0.63% active; AID 588675;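 active means plate-corrected calcium response at least 3 library SD above typical, normal starting fluorescence, not activating the receptor alone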;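 further: compound read alongside a low EC10 to EC30 dose of BAM8-22 agonist; peak minus trough fluorescence over baseline measured at the second addition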
* hit, by the source's call.

What do the screens show for `C/C=C1/CC(C)C(C)(O)C(=O)OCC2CCN3CCC(OC1=O)C23` (stereo unspecified)?
RGS4 block: inactive; MrgX1 agonist: inactive; MrgX1 antagonist: inactive; RGS4 pot: -8.2*; MrgX1 allo act: inactive

What do the screens show for `CC[N+]12CCC(CC1)C(C(O)(c1ccccc1)c1ccccc1)C2` (stereo unspecified)?
RGS4 block: inactive; MrgX1 agonist: inactive; MrgX1 antagonist: inactive; RGS4 pot: -8*; MrgX1 allo act: inactive

Results for O=c1c2ccccc2[se]n1-c1ccccc1 ?
RGS4 block: inactive; MrgX1 agonist: 40*; MrgX1 antagonist: inactive; RGS4 pot: inactive; MrgX1 allo act: inactive

Results for Cc1ccc(/C=C2/C(=O)NC(=O)N(Cc3ccc(F)cc3)C2=O)o1 ?
RGS4 block: 11*; MrgX1 agonist: inactive; MrgX1 antagonist: inactive; RGS4 pot: inactive; MrgX1 allo act: inactive

What do the screens show for `NC(N)=N/N=C/c1ccc(N(c2ccccc2)c2ccccc2)cc1`?
RGS4 block: inactive; MrgX1 agonist: inactive; MrgX1 antagonist: inactive; RGS4 pot: -8.3*; MrgX1 allo act: inactive

What do the screens show for `Cc1cc(N2CCCC2)ccc1C=C(C#N)C#N`?
RGS4 block: inactive; MrgX1 agonist: inactive; MrgX1 antagonist: -5.5*; RGS4 pot: inactive; MrgX1 allo act: inactive

What do the screens show for `CC(=NCc1ccc2c(c1)OCO2)c1c(O)n(Cc2ccccc2)c(=O)[nH]c1=O`?
RGS4 block: inactive; MrgX1 agonist: inactive; MrgX1 antagonist: inactive; RGS4 pot: inactive; MrgX1 allo act: inactive

What do the screens show for `Cc1ccc(N2C(=O)NC(=O)C(CCc3ccccn3)(Cc3ccc(F)cc3)C2=O)cc1` (stereo unspecified)?
RGS4 block: inactive; MrgX1 agonist: inactive; MrgX1 antagonist: inactive; RGS4 pot: inactive; MrgX1 allo act: inactive

Results for Cc1ccccc1N1CCN(Cc2ccc3c(c2)OCO3)CC1 ?
RGS4 block: inactive; MrgX1 agonist: inactive; MrgX1 antagonist: inactive; RGS4 pot: inactive; MrgX1 allo act: inactive

How did C[N+](C)(C)Cc1ccccc1 do in these assays?
RGS4 block: inactive; MrgX1 agonist: inactive; MrgX1 antagonist: inactive; RGS4 pot: -8.6*; MrgX1 allo act: inactive

How did COc1cccc(OP(=O)(Nc2ccccc2)Oc2cccc(OC)c2)c1 do in these assays?
RGS4 block: inactive; MrgX1 agonist: inactive; MrgX1 antagonist: inactive; RGS4 pot: -9.9*; MrgX1 allo act: inactive

Results for CN1C(=O)/C(=C\c2ccc(N3CCCCCC3)cc2)C(=O)NC1=S ?
RGS4 block: inactive; MrgX1 agonist: inactive; MrgX1 antagonist: inactive; RGS4 pot: inactive; MrgX1 allo act: inactive

How did Cn1cnc([N+](=O)[O-])c1Sc1ccc([N+](=O)[O-])cc1 do in these assays?
RGS4 block: inactive; MrgX1 agonist: inactive; MrgX1 antagonist: inactive; RGS4 pot: inactive; MrgX1 allo act: inactive

How did Cn1c(O)c(/C=C/C=Nc2ccccc2)c(=O)n(C)c1=S do in these assays?
RGS4 block: inactive; MrgX1 agonist: inactive; MrgX1 antagonist: -8.5*; RGS4 pot: inactive; MrgX1 allo act: inactive

Results for CC1(C)C[C@H]2C=C(C=O)[C@]3(C=O)C[C@]3(C)[C@H]2C1 ?
RGS4 block: inactive; MrgX1 agonist: 32*; MrgX1 antagonist: inactive; RGS4 pot: inactive; MrgX1 allo act: inactive

How did O=C(CCNC(=O)N1C[C@H]2C[C@@H](C1)c1cccc(=O)n1C2)Nc1ccc(F)cc1 do in these assays?
RGS4 block: inactive; MrgX1 agonist: inactive; MrgX1 antagonist: inactive; RGS4 pot: inactive; MrgX1 allo act: inactive

Results for CN1C(=O)/C(=C/c2ccc(N3CCCCCC3)o2)C(=O)NC1=S ?
RGS4 block: inactive; MrgX1 agonist: 32*; MrgX1 antagonist: inactive; RGS4 pot: inactive; MrgX1 allo act: inactive

What do the screens show for `CN1CCc2nc(SCC(=O)OC(C)(C)C)c(C#N)cc2C1`?
RGS4 block: inactive; MrgX1 agonist: inactive; MrgX1 antagonist: inactive; RGS4 pot: inactive; MrgX1 allo act: inactive

Results for C=CCn1c(O)c(C(C)=NCCCn2ccnc2)c(=O)[nH]c1=O ?
RGS4 block: inactive; MrgX1 agonist: inactive; MrgX1 antagonist: inactive; RGS4 pot: inactive; MrgX1 allo act: inactive

What do the screens show for `Cc1cccc(N2C(=O)NC(=O)/C(=C\c3ccc4c(c3)CCCN4Cc3ccccc3)C2=O)c1`?
RGS4 block: inactive; MrgX1 agonist: inactive; MrgX1 antagonist: inactive; RGS4 pot: inactive; MrgX1 allo act: 12*

What do the screens show for `CC1CCC(C(C)C)C(OC(=O)Cn2c(COc3ccccc3)[n+](C)c3ccccc32)C1` (stereo unspecified)?
RGS4 block: inactive; MrgX1 agonist: inactive; MrgX1 antagonist: -14*; RGS4 pot: -8*; MrgX1 allo act: inactive

How did C/C(=N\N1CCCCCC1)c1c(O)n(-c2ccccc2C)c(=O)[nH]c1=O do in these assays?
RGS4 block: inactive; MrgX1 agonist: inactive; MrgX1 antagonist: inactive; RGS4 pot: inactive; MrgX1 allo act: inactive

How did C=C1C(=O)O[C@@H]2C[C@@H](C)[C@@H]3C4OC4C(=O)[C@@]3(C)[C@@H](O)[C@H]12 (stereo partly specified) do in these assays?
RGS4 block: 5.2*; MrgX1 agonist: inactive; MrgX1 antagonist: inactive; RGS4 pot: inactive; MrgX1 allo act: inactive

Results for COc1cc(N2CCOCC2)ccc1/C=C1\C(=O)NC(=O)N(Cc2ccc3c(c2)OCO3)C1=O ?
RGS4 block: inactive; MrgX1 agonist: inactive; MrgX1 antagonist: inactive; RGS4 pot: inactive; MrgX1 allo act: 12*

How did Cc1cc(OCC(=O)N2CCC(C(N)=O)CC2)c2c3c(c(=O)oc2c1)CCCC3 do in these assays?
RGS4 block: inactive; MrgX1 agonist: inactive; MrgX1 antagonist: inactive; RGS4 pot: inactive; MrgX1 allo act: inactive

What do the screens show for `CN1C(=O)/C(=C\c2ccc(N3CCCCC3)o2)C(=O)NC1=S`?
RGS4 block: inactive; MrgX1 agonist: 29*; MrgX1 antagonist: inactive; RGS4 pot: inactive; MrgX1 allo act: inactive

What do the screens show for `Cc1ccc(C[n+]2c(-c3ccc(C)cc3)cc(-c3ccc(C)cc3)cc2-c2ccc(C)cc2)cc1`?
RGS4 block: inactive; MrgX1 agonist: inactive; MrgX1 antagonist: -13*; RGS4 pot: -7.2*; MrgX1 allo act: inactive

Results for CC(C)N(CC(O)c1cccc([N+](=O)[O-])c1)C(C)C (stereo unspecified) ?
RGS4 block: inactive; MrgX1 agonist: inactive; MrgX1 antagonist: -6.2*; RGS4 pot: inactive; MrgX1 allo act: inactive

What do the screens show for `NC(=O)c1ccc(N=Nc2c(O)[nH]c(=O)[nH]c2=O)cc1`?
RGS4 block: inactive; MrgX1 agonist: inactive; MrgX1 antagonist: inactive; RGS4 pot: inactive; MrgX1 allo act: inactive
